Compounds with a hit are over-represented: about 3.1% of the library has one in this group of screens.
SENP7 block: SENP7 protease inhibition; inhibition, % at 5 µM; recombinant SENP7, Z-RLRGG-aminoluciferin luminescence, 40 min; AID 434973; actives 1.5% (n = 330,000); Q9BQF6;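 active means inhibition above about 50% at the single test dose, limit read from the data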;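 further: plate controls were DMSO with enzyme for no effect and no enzyme buffer wells for full effect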
SENP8 block-1: SENP8 (human) protease inhibition; inhibition, % at 20 µM; Q96LD8; actives 0.64% (n = 360,000); recombinant SENP8, Nedd8 substrate fluorescence; in the data active means inhibition mostly above about 40%, no sharp cut-off; inactive means mostly below about 27%
SENP6 inh: blocks the human protease SENP6; Q9GZR1; Recombinant SENP6 catalytic domain, aminoluciferin luminescence; inhibition, % at 10 µM; actives 1.8% (n = 330,000); AID 2599;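 active means inhibition above about 50% at the single tested dose, limit read from the data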;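 further: plate controls were DMSO wells with enzyme for no effect and DMSO wells lacking enzyme for full effect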
Target sequence (Q9GZR1 628-1112 limits assumed): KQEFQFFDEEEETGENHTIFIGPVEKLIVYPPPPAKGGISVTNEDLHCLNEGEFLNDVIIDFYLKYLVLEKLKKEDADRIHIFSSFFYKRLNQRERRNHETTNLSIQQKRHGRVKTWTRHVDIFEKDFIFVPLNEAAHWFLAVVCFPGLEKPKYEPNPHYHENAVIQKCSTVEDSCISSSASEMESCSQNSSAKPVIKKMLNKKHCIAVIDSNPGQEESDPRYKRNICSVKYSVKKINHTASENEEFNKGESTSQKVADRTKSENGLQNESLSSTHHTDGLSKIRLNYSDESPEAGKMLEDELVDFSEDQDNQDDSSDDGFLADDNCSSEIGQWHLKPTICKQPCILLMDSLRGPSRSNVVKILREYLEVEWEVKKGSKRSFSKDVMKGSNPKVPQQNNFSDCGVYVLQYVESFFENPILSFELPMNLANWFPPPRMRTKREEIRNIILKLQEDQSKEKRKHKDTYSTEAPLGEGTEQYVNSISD
UBC13 inh: inhibitors of human UBC13 polyubiquitin chain formation. AID 485273. actives 0.47% (n = 330,000). P61088. inhibition, % at 20 µM. TR-FRET; in the data active means inhibition above about 45%, passing the limit was not always enough
Apaf1 inhib: human Apaf-1 inhibition | O14727 | reconstituted apoptosome caspase-3 activity, DEVD-Rh110 fluorescence | inhibition, % at 20 µM | actives 0.71% (n = 330,000); active means inhibition of at least 40% at 20 µM;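 further: plate controls were DMSO wells for no effect and DEVD-CHO caspase inhibitor wells for full effect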
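Material: reconstituted apoptosome with Apaf-1, cytochrome c, caspase-9, procaspase-3, dATP / Buffer or medium: pH 7.5 Hepes buffer with CHAPS, BSA, DTT / Also added: cytochrome c with DEVD-Rh110 / Schedule: compound with Apaf-1, dATP, procaspase-3 30 min, then 50 min reaction, room temperature / Technique: rhodamine 110 fluorescence at Ex 480/Em 540 nm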
SENP8 block-2: inhibitors of human SENP8 protease; AID 2540; actives 1.2% (n = 330,000); inhibition, % at 10 µM; Q96LD8; purified SENP8, Z-RLRGG-aminoluciferin cleavage, luminescence; in the data active means inhibition above about 50%
The depositor's hits bear a star.

Screening CCC(C)C(=O)N1c2ccccc2C(=C2SC(C(=O)OC)=C(C(=O)OC)S2)C(=S)C1(C)C (stereo not drawn) returned SENP7 block 4, SENP8 block-1 56*, SENP6 inh -12, UBC13 inh -112, Apaf1 inhib 19 and SENP8 block-2 -5.
CC(=O)Nc1cc(-c2ccoc2)cn2c(-c3ccccc3)cnc12 was read as SENP8 block-1 -278.
`CCCc1nc2ccc(C)cn2c1Cc1ccccc1C(F)(F)F` gave SENP8 block-1 -207.
C[C@H]1COc2cc(N(C)CCO)ccc2S(=O)(=O)N1 was read as SENP8 block-1 6.
Screening O=[N+]([O-])c1ccccc1C1Nc2cccc3cccc(c23)N1 returned SENP7 block 3, SENP8 block-1 51*, SENP6 inh 20, UBC13 inh -35, Apaf1 inhib 22 and SENP8 block-2 23.
For C/C(=N\NC(=O)CCc1ccccc1)C1C(=O)c2ccccc2C1=O the results were SENP7 block 26, SENP8 block-1 15, SENP6 inh -15, UBC13 inh -17, Apaf1 inhib -4 and SENP8 block-2 20.
O=S1(=O)CC(N2CCSCC2)CN1Cc1cn(Cc2ccc(Cl)cc2)nn1 (stereo not drawn) was read as SENP8 block-1 11.
Screening CCCCCCCCCCn1c2c(c(=N)c3c1CCC3)CCC2 returned SENP7 block 4, SENP8 block-1 19, SENP6 inh -12, UBC13 inh 62*, Apaf1 inhib 74* and SENP8 block-2 -9.
`CCN(c1ccccc1)S(=O)(=O)c1ccc(Cl)c(NC(=O)COC(=O)c2cc(O)c3ccccc3c2O)c1` gave SENP7 block 12, SENP6 inh 62*, UBC13 inh -28, Apaf1 inhib 48* and SENP8 block-2 32.
`O=C(CCN1CCN(c2ccccc2)CC1)N/N=C/c1ccc(O)c(O)c1O` gave SENP8 block-1 62*.
`COc1ccc(-c2nc3ccc(N4CCN(C)CC4)cc3c(=O)[nH]2)cc1` gave SENP7 block -9, SENP8 block-1 -384, SENP6 inh -5, UBC13 inh -2, Apaf1 inhib 12 and SENP8 block-2 -4.
For Nc1nc(-c2ccccc2)c(N=Nc2ccc(Cl)cc2)s1 the results were SENP7 block -2, SENP8 block-1 46*, SENP6 inh -12, UBC13 inh -140, Apaf1 inhib -6 and SENP8 block-2 -6.
Cc1[nH]c2ccccc2c1C(C[N+](=O)[O-])c1cccc(O)c1 (stereo not drawn) was read as SENP7 block -1, SENP8 block-1 2, SENP6 inh -12, UBC13 inh 2, Apaf1 inhib -6 and SENP8 block-2 4.
Screening COc1ccc(Oc2c(OC)cc([N+](=O)[O-])c3ncccc23)cc1 returned SENP8 block-1 15.
`OC(c1ccc(F)c(F)c1)c1nc(-c2cc(F)cc(F)c2)cs1` (stereo not drawn) gave SENP8 block-1 11.
For CCN(CC)c1ccc(/C=C2/C(=O)N(c3ccc([N+](=O)[O-])cc3)N=C2N2CCOCC2)cc1 the results were SENP7 block 3, SENP6 inh 10, UBC13 inh -96, Apaf1 inhib 56* and SENP8 block-2 4.
COC(=O)C[C@H]1C=C[C@@H](NC(=O)C2CC2)[C@@H](CO)O1 was read as SENP8 block-1 18.
O=S(=O)(Nc1nc2ccccc2nc1N1CCc2ccccc2C1)c1ccc(Cl)cc1 was read as SENP7 block 58*, SENP8 block-1 -235, SENP6 inh 37, UBC13 inh -33, Apaf1 inhib 11 and SENP8 block-2 0.
O=C(NCc1ccccn1)[C@@H]1CCCN1C(=O)[C@@H]1CCCN1 was read as SENP8 block-1 18.
Cc1ccccc1C(=O)O/N=C(\N)c1ccc([N+](=O)[O-])cc1 was read as SENP7 block -7, SENP8 block-1 12, SENP6 inh 2, UBC13 inh -4, Apaf1 inhib 3 and SENP8 block-2 1.
O=C(Cc1ccc([N+](=O)[O-])cc1)N/N=C/c1ccc([N+](=O)[O-])o1 was read as SENP7 block 11, SENP8 block-1 34, SENP6 inh 25, UBC13 inh -16, Apaf1 inhib 8 and SENP8 block-2 3.
For COc1ccc(/C=N\n2nnc3ccccc32)cc1 the results were SENP7 block 90*, SENP8 block-1 -6, SENP6 inh 97*, UBC13 inh -5, Apaf1 inhib 13 and SENP8 block-2 94*.
Screening COC(=O)Nc1nnc(-c2ccccc2OC)s1 returned SENP7 block 67*, SENP8 block-1 -168, SENP6 inh 42, UBC13 inh 1, Apaf1 inhib -8 and SENP8 block-2 33.
Screening O=C(Nc1ccccc1N1CCCC1)c1cc2ccccc2o1 returned SENP7 block 19, SENP8 block-1 -10, SENP6 inh 63*, UBC13 inh 0, Apaf1 inhib 13 and SENP8 block-2 35.
Screening CCCC(=O)N1CCC1(C)C(=O)Nc1ccc(OC)c(OC)c1 (stereo not drawn) returned SENP8 block-1 13.
COc1cc(OC)c(C2CC(=O)N3CN(C)CSC3=C2C#N)cc1OC (stereo not drawn) was read as SENP7 block 4, SENP8 block-1 79*, SENP6 inh -4, UBC13 inh -7, Apaf1 inhib 14 and SENP8 block-2 0.
`Oc1ccc(C=Nc2ccc3ncccc3c2)c(O)c1` gave SENP7 block 25, SENP6 inh 84*, UBC13 inh -49, Apaf1 inhib 95* and SENP8 block-2 89*.
Cc1ccc2nc(-c3ccc(NC(=O)CSc4nccc(=O)[nH]4)cc3)sc2c1 was read as SENP7 block 69*, SENP8 block-1 -362, SENP6 inh 81*, UBC13 inh -6, Apaf1 inhib -6 and SENP8 block-2 8.
